From the RNAGym collection of RNA variant scans (doi:10.1126/science.aae0568)
Fewer inactive variants are shown than the library holds.

B1: tRNA (parent)
chain: GUUCCGUUGGCGUAAUGGUAACGCGUCUCCCUCCUAAGGAGAAGACUGCGGGUUCGAGUCCCGUACGGAACG

Variants of: B1
Experiment: yeast fitness relative to wild type (ratio to wild type); higher = fitter; tRNA-Arg(CCU), competitive growth, 37 C, YPD
Outline: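 Gene amplicons from the start population and from each of six end populations were read by 100-nucleotide paired-end sequencing. Those end populations came from pooled Saccharomyces cerevisiae strains carrying tRNA-Arg(CCU) gene variants at the native locus, competed in YPD at 37°C for 24 hours. Fitness relative to wild type was worked out from changes in genotype frequencies. Genotypes needed ≥ 100 starting reads, and estimates < 0.5 were set to 0.5.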

| Variant | yeast fitness |
| --- | --- |
| GUUCCGUUGGCCUAAUGGUAACGCGUCUCCCUCCUAAGGAGAGGACUGCGGGUCCGAGUCCCGUACGGCCCG [G12C A43G U54C A69C A70C] | ≤ 0.5 |
| GUUCCGUUGGCGUAAUGGUAUCGCAUCUCCCUCCUAAGGAGAAGACUGCGGGUUCCAGUCCCGUACGGAACG [A21U G25A G56C] | ≤ 0.5 |
| GUUCCGUUAGCGUAAUGGUAAGGCGUCUCCCUCCUUAGGAGAAGACUGCGGGUUCGAGUCCCGUACGGAACG [G9A C22G A36U] | 0.666 |
| GUUCCGAUGGCGUAAUGGUACCGCGUCUCCCCCCUAAGGAGAAGACUCCGGGUUCGAGUACCGUACGGAACG [U7A A21C U32C G48C C60A] | ≤ 0.5 |
| GUUCGGUUGGUGUAAUGGUAACGCGUCUCCCUCCUAAGGAGAAGCCUGCGGGUUCGAGUCCCGUACGGAACG [C5G C11U A45C] | ≤ 0.5 |
| GUUCCGUUGGCGUAAUGGUAACGCCUCUCCUUCCUAAGGAGAAGAUUGCGGGUUCGAGUCCCGUACGGAACG [G25C C31U C46U] | 0.684 |
| GUGCCGUUGGCGUAAUGGUCACGCGUCUCCCUCCUAAGGAGAUGACUGCGGGUUAGAGUCCCGUUCGGAGCG [U3G A20C A43U C55A A65U A70G] | ≤ 0.5 |
| GUUUCGUUGGCGUAAUGGUAACGCGUCUCCCUCCUAAGGAGAAGACUGCGGAUUCGAGUCCCCUACGGAACG [C4U G52A G63C] | 0.595 |
| GUUCCGUUGGCGUAAUGGUAACGCCUCUCCCGCCUAAGGAAAAGACUGCGGGUUCGAGUCCCGUACGGAACG [G25C U32G G41A] | 0.565 |
| GUUCCGUUGGCGUAAAGGUAACGCGUCUCCCUCCUGAGGAGAAGACUGCGGGUUCGUGUCCCGUACGGAGCG [U16A A36G A57U A70G] | ≤ 0.5 |
| GUUCCCUUGGCGUAAUGGUAAUGGGUUUAUGUCCUAAGGAGAAGACUGCGGGUUCGAAUCCCGUACGGAACG [G6C C22U C24G C27U C29A C30U C31G G58A] | ≤ 0.5 |
| GUUCCGUUGGCGUAAUGGUACCGCGUCCCCCUCCUAAGGAGAAGACUGCGGGUUCGAGUCCCGUACGGAACG [A21C U28C] | 0.852 |
| GUUCCGAUGGCGUAAUGGUAACGCGUCUCUCUUCUAAGGAGAAGAUUGCGGGUUCGAGUCCCGUACGGAACG [U7A C30U C33U C46U] | ≤ 0.5 |
| GUUCAGUUGGCGUAAUGGAAACGCGUCUCCCUCCUAAGGAGAAGACUGCGGGUUCGAGUCCCGUACGCAACG [C5A U19A G68C] | 0.539 |
| GUUCCGCUGGCGUAAUGGUAACGCGUCUCCCUCCUAAGGAGAAGACUGCGGGUUCGAGUCCCCUACGGAACG [U7C G63C] | 0.611 |
| GUUCCGUUGGCGUAAUGGUAACGCGUCUCCCUCCUAAGGGGAAGACUGCGCGUUCGUGUCCCGUACGGAACG [A40G G51C A57U] | ≤ 0.5 |
| GUUCCGUUGGCGUAAUGGUAAAGCGUCUCCCUCCUAAGGACAAGACUGCGGGUUCGAGUCCCGUCCGGAACG [C22A G41C A65C] | ≤ 0.5 |
| GUUCCGUUAGCGUAAUGGUCACGCGUCUCCCUCCUAAGGAGAAGACUGCGGGUUCGAGUCCCGUACGGAACG [G9A A20C] | 0.871 |
| GUUCCCUUGGCGUAAUGGUAACGCGUCUCCCUCCUACGGAGAAGACUGCGAACUCGAGUCCAGUACGGAACG [G6C A37C G51A G52A U53C C62A] | 0.561 |

| Variant | yeast fitness |
| --- | --- |
| GUUCCGCUGGCGUAAUGGUAACGCGUCUCCCUCCUAAAGAGAAGACUGCAGGUUCGAAACCCGUACGGAACG [U7C G38A G50A G58A U59A] | 0.579 |
| GUUCCGUUGGCGUAAUGGUAACGCGUCUCCCUCCUAAGGAGAAGACUGCCGGUUCGAGUCCCGUACAGAACG [G50C G67A] | 0.816 |
| GUUCCGUUGGCGUCAUGGUAACGCGUCUCCCUCCUAAGGAGAAGACUGCGGGUUCGAGUCCCGUUCGGAACG [A14C A65U] | 0.62 |
| GUUCCGUUGGCGUAAUGGUAUCGCGUCUCCCUCCUAACGAGAUGACUGCAGGUUCGAGUCCCGUCCGGAACG [A21U G38C A43U G50A A65C] | ≤ 0.5 |
| GUUCCGUUCGCGUAAUGGUAACGCGUCUCCCUCCUAAGGAGAAGCCUGCGGGUUCGAGUCCCGUCCGGAACG [G9C A45C A65C] | ≤ 0.5 |
| GUUCCGUUGGCGUAAUGGUAACGCGUCUCCCUCCUAAGGAGAAGACUGCGGGUUGGAGUCCCGUCCAGAACG [C55G A65C G67A] | ≤ 0.5 |
| GUCCCGUUGGCGUCAUGGUAACGCGUCUCCCUCCUAAGGAGAAGACUGCGGGUUCGAGUCCCGUACGGAACG [U3C A14C] | 0.703 |
| GUUCCGUUGGCGUAAUGGUAACGCGUCUCCCUCCCAAGGAGAAGACUGAGGGUUCGAGUCCCGUACGGAACG [U35C C49A] | 0.735 |
| GUUCCGUUGGCGUAAUGGUAACGCGUCUCCCUCCUUAGGAGCGGACUGCGGGUUCGAGUCCCGCACGGACCG [A36U A42C A43G U64C A70C] | 0.559 |
| GUUCCGUUGGCGUAGUGGUAACGCAUCUCCCUCCUAGGGAGAAGACUGCGGGUUCGAGUCCCGUACGGACCG [A15G G25A A37G A70C] | 0.522 |
| GUUCCGUUGGCGUAAUGGUAACGCGUCUCGAUCCUAAGGAGAAGACUGCGGGUUCGAGUCCCCUACGGAACG [C30G C31A G63C] | 0.546 |
| GUGCAGUUGGCGUAAUGGUGACGCGUCUUCAUCCUAAGGAGAAGACUGCGGGUUUGCGUCCCGUACGGAACG [U3G C5A A20G C29U C31A C55U A57C] | ≤ 0.5 |
| GUUCCCGUGGCGUAAUGGAAACGCGUGUCCCUCCUAAGGAGAAGACUGCGGGAUCGAGUCCCGUACGGAACG [G6C U7G U19A C27G U53A] | 0.612 |
| GUUCCGUUGGCGAAAUGGUAACGCGUUUCCCUCCUAAGGAGAAGACUGCGGGUUGGAGUCCCGUACGGAACG [U13A C27U C55G] | ≤ 0.5 |
| GUUCCGUUGGCGUAAUGGUAACGCGUCUCCCUCCUAAGGAGAAGACUGCGGGUUCGAGUCCGAUACGGAACG [C62G G63A] | 0.796 |
| GUCCUGUUGGCGUAAUGGUAACGCGUCUCCCUCCUAAGCAGAAGACUGCGGGUUCGAGUCCCGUACGGAACG [U3C C5U G39C] | 0.57 |
| GUUCCGUUGGCGUAAUGGUAACGCGUCUCCCUCCUUAGGAGAAGUCUGCGGGAUCGAGUCCCGUACGGAACG [A36U A45U U53A] | 0.554 |
| GCUCCGUUGGCGUAAUGGUAACGCGUCUCCCUCCUAGGGAGAAGACUGCGGGUUCGAGUCCCGUACGGACCG [U2C A37G A70C] | 0.561 |
| GUUCCGUUGGCGUAAUGCUAACGCGUCUUCCUCUUAAGGAGAAGACUGCGGGUUCGAGUCCCGUACGGAACG [G18C C29U C34U] | ≤ 0.5 |
